# Sampled rows, rich in hits. Any-hit rate of the full collection: about 2.2%.
# PfGluPho inh: PfG6PD (Plasmodium falciparum) enzyme inhibition | 350,000 tested, 0.78% active | PfGluPho enzyme, NADPH resazurin-diaphorase fluorescence | inhibition, % at 20 µM;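 active = inhibition reaching at least a set limit at 20 µM in the primary screen, cut at about 59% in these data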;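 note: 0% = DMSO wells with substrate and 100% = DMSO wells lacking glucose-6-phosphate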
# Exocytosis inh: blocks lytic granule exocytosis; TALL-104 LAMP-1 surface exposure, flow cytometry; cells stimulated with thapsigargin and PMA; inhibition, % at 10 µM; 360,000 tested, 0.66% active;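 active = inhibition above about 55%, limit read from the data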
# HKDC1 inhibitor: HKDC1 (human) hexokinase inhibition | 340,000 tested, 0.16% active | Q2TB90 | inhibition, % at 20 µM | recombinant HKDC1, G6PDH/diaphorase resazurin coupled fluorescence;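 active = inhibition above about 35% when tested at 20 µM, limit read from the data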;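 note: plate controls were DMSO wells with enzyme for no effect and DMSO wells lacking enzyme for full effect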
#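 Test system: Recombinant HKDC1 (HK5) hexokinase enzyme, produced in-house | Input: HKDC1 at 5 µg/mL | Buffer or medium: Tris pH 8.0 buffer with MgCl2, Tween-20, BSA, BME | Schedule: 90 min reaction incubation at room temperature, dark | Technique: Resazurin-to-resorufin fluorescence via G6PDH and diaphorase coupling, 525/613 nm | Controls: DMSO wells with and without enzyme mix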
# ABHD5 PLIN5 PPI: ABHD5-PLIN5 protein interaction inhibition. 360,000 tested, 0.78% active. AID 602281. Split G. princeps luciferase complementation, luminescence, 4 h. inhibition, % at 4 µM. Q00G26+Q8WTS1;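 active = inhibition above the mean inhibition across every tested compound plus 3 SD, cut at about 22% in these data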;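 note: 0% = DMSO only wells and the 100% control is not disclosed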
# PfGluPho conf: PfG6PD inhibition, single-dose confirmed; shares compounds with PfGluPho inh; 2,400 tested, 34% active; inhibition, % at 20 µM; recombinant PfGluPho, NADPH-diaphorase-resazurin fluorescence; AID 504753;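 active = inhibition of at least 50% at 20 µM in any single replicate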;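 note: 0% = DMSO with substrate and 100% = DMSO lacking glucose-6-phosphate substrate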
# Diaphorase 10uM: inhibits diaphorase or oxidizes, flagging false PfG6PD hits; shares compounds with PfGluPho inh; diaphorase-coupled resazurin reduction, fluorescence, NADPH 10 uM; inhibition, % at 20 µM; 820 tested, 39% active; AID 504862;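 active = average inhibition reaching 50% or more with the compound at 20 µM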;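 note: resorufin red fluorescence formed as diaphorase reduces resazurin using NADPH; 0% = DMSO with enzyme and 100% = DMSO without enzyme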
# Diaph ctr 30uM: inhibits diaphorase or oxidizes, flagging false PfG6PD hits | shares compounds with PfGluPho inh | Diaphorase/resazurin coupled assay, resorufin fluorescence, 30 uM NADPH | inhibition, % at 20 µM | 820 tested, 29% active;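 active = inhibition averaging 50% or more, tested at 20 µM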;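 note: 0% = DMSO with enzyme and 100% = DMSO wells lacking diaphorase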
# ABHD5 PLIN5 conf: confirmation of human ABHD5-PLIN5 interaction inhibitors; shares compounds with ABHD5 PLIN5 PPI; 2,200 tested, 67% active; inhibition, % at 4 µM; biochemical ABHD5-PLIN5 interaction, luminescence; in the data active = inhibition above about 23%;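 note: 0% = DMSO vehicle wells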
# HNF4 split-luc: HNF4 split-luciferase signal hit, counter-screen. shares compounds with ABHD5 PLIN5 PPI. HNF4 dimerization, luminescence, biochemical. inhibition, % at 4 µM. 2,200 tested, 77% active. AID 651674;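 active = mean inhibition across replicate wells exceeding the computed hit threshold, cut at about 13% in these data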;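 note: light from luciferase halves that rejoin when HNF4 fusion proteins dimerize; 0% = DMSO only wells and the 100% control is not given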
# The depositor's hits bear a star; · = no result shown.
SMILES,PfGluPho inh,Exocytosis inh,HKDC1 inhibitor,ABHD5 PLIN5 PPI,PfGluPho conf,ABHD5 PLIN5 conf,HNF4 split-luc,others
COc1ccc(NC(=O)c2ccc(-n3cccn3)c([N+](=O)[O-])c2)cc1,35,-3,-7,-2,·,·,·,
CCOc1ccc(C(=O)NCC(=O)OC(C)C(=O)NCc2ccco2)cc1OCC (stereo not given),13,3,-2,5,·,·,·,
CCCCCCCC(=O)N/N=C/c1ccc([N+](=O)[O-])o1,35,7,3,3,·,·,·,
CNC(=S)N/N=C/c1ccc(N(C)C)cc1,11,-3,-2,1,·,·,·,
Cc1ccc(/C=C/C(=O)NCCc2cccc(Cl)c2)o1,63*,64*,-4,40*,49*,68*,79*,Diaphorase 10uM=-6;Diaph ctr 30uM=16
Cc1ccc2[nH]c3c(=O)n(CC(=O)Nc4ccccc4N4CCN(C)CC4)ncc3c2c1,-6,17,-3,1,·,·,·,
C[C@@H]1CN([C@@H](C)CO)C(=O)CCCn2nncc2CO[C@@H]1CN(C)C(=O)c1ccncc1,-4,-1,·,1,·,·,·,
CC(SC1=NCCN1S(=O)(=O)c1ccccc1)c1ccccc1 (stereo not given),62*,6,10,-9,24,·,·,
COc1ccc(-c2nc(N)ncc2-c2ccccc2)c(O)c1,9,6,-4,-2,·,·,·,
CC1=CC(=O)C(Sc2ccc(C)cc2)=CC1=O,124*,-3,·,62*,109*,60*,97*,Diaphorase 10uM=90*;Diaph ctr 30uM=64*
O=C(CN(Cc1ccc(Br)cc1)S(=O)(=O)c1ccccc1)NCc1cccnc1,63*,3,2,-3,27,·,·,
O=C(O)c1cc(N2C(=O)C=CC2=O)cc(N2C(=O)C=CC2=O)c1,121*,-2,-1,24*,105*,80*,109*,Diaphorase 10uM=-23;Diaph ctr 30uM=5
CCOC(=O)c1cc2c(=O)n3cccc(C)c3nc2n(Cc2ccco2)c1=NC(=O)c1cccnc1,60*,0,25,24*,-1,46*,58*,
O=C(/C=C/c1ccc(-c2ccccc2)o1)c1ccccc1,111*,78*,9,11,5,·,·,
C=CCNc1cc(F)ccc1S(=O)(=O)NCC=C,11,2,-4,-3,·,·,·,
Nc1ccccc1SC(CC(=O)c1ccccc1)c1ccc([N+](=O)[O-])cc1 (stereo not given),61*,35,·,71*,10,70*,85*,
O=C1C=CC(=O)N1Cc1ccccc1,71*,10,0,32*,-16,4,2,
CC(=O)c1c(C)[nH]c(C(=O)N2CCN(c3ccccn3)CC2)c1C,3,-5,-4,8,·,·,·,
Cc1[nH]c(=O)[nH]c(=O)c1S(=O)(=O)N1CCCC(C(=O)NCCC2=CCCCC2)C1 (stereo not given),-11,1,-2,2,·,·,·,
O=C(Nc1ccccc1)c1nnsc1S(=O)c1ccc(Cl)cc1 (stereo not given),64*,60*,17,34*,18,90*,106*,
CCOc1ccc(CCNC(=O)CCn2ccc3cc(S(=O)(=O)N4CCCC4)ccc32)cc1,10,-2,-2,-1,·,·,·,
N#C/C(=C/c1ccc(N2CCOCC2)o1)c1ccc(Cl)cc1,78*,82*,-4,60*,12,52*,106*,
C#CCOCCOCCOCCNc1nc(N2CCN(C(=O)CCCCCCCCCCNC(=O)[C@H](CCCCN)n3cc(CCO)nn3)CC2)nc(N2CCN(C(=O)CCCCCCCCCCNC(=O)[C@@H]([C@H](C)O)n3cc(C)nn3)CC2)n1,66*,-4,0,45*,29,29*,13*,
O=C(Cn1cc(S(=O)(=O)Cc2cccc(F)c2)c2ccccc21)N1CCOCC1,15,-2,-8,-1,·,·,·,
CCN(CC)c1c([N+](=O)[O-])c(=O)n(C)c2ccccc12,29,10,-8,-2,·,·,·,
SMILES,PfGluPho inh,Exocytosis inh,HKDC1 inhibitor,ABHD5 PLIN5 PPI,PfGluPho conf,ABHD5 PLIN5 conf,HNF4 split-luc,others
O=C(Cn1sc2ccccc2c1=O)Nc1ccccc1,122*,50,·,64*,107*,81*,116*,Diaphorase 10uM=-10;Diaph ctr 30uM=10
COc1ccc(NC(=O)N2C[C@H]3CON(C)[C@H]3C[C@H]2c2ccc(N3CCCCC3)cc2)cc1,·,4,·,-5,·,·,·,
COc1ccccc1NC(=O)c1ccc(-n2cccn2)c([N+](=O)[O-])c1,22,0,0,2,·,·,·,
CCCCNc1cc(NC(C)=O)cc2cc(OC)c(OC)cc12,72*,16,21,-20,43,·,·,
O=C1CCc2cc(S(=O)(=O)NC3CCCCC3)cc3c2N1CC3,-14,0,0,3,·,·,·,
Nn1cnnc1N/N=C/c1ccc(Cl)c([N+](=O)[O-])c1,73*,27,13,-63,63*,·,·,Diaphorase 10uM=82*;Diaph ctr 30uM=74*
COc1ncccc1-c1ccc2nncn2c1,·,-5,·,-5,·,·,·,
Cc1c(Cl)c([N+](=O)[O-])nn1Cc1ccc(C(=O)N/N=C\c2cccc(Br)c2)o1,105*,3,9,3,61*,·,·,Diaphorase 10uM=61*;Diaph ctr 30uM=49
CCOc1cc(/C=N/O)ccc1OCc1ccc(C)cc1,66*,0,-6,-8,42,·,·,
CC1CC(C)CN(CCC(=O)Nc2ccc(Br)cc2)C1 (stereo not given),1,-6,-6,3,·,·,·,
O=C1C=C(c2ccccc2)C(=O)N1Nc1ccccc1,60*,59*,7,86*,45,100*,107*,
O=C(O)c1cccc(-c2ccc(/C=N/NC(=O)c3cccnc3)o2)c1,-1,3,-10,0,·,·,·,
O=C(NCCCN1CCOCC1)c1sc2cc([N+](=O)[O-])ccc2c1Cl,88*,0,15,24*,95*,5,66*,Diaphorase 10uM=-22;Diaph ctr 30uM=-21
CC(=O)c1ccc(Nc2ccc(-c3ccccc3F)nn2)cc1,79*,6,3,11,36,·,·,
S=C(NN=Cc1ccccn1)N(Cc1ccccn1)Cc1ccccn1,80*,0,-36,-15,55*,·,·,Diaphorase 10uM=-9;Diaph ctr 30uM=-1
Cn1c2ccccc2c(=O)c2c(=O)n(Cc3ccco3)c(-c3ccc(F)cc3)nc21,15,10,3,10,·,·,·,
CCSc1nc2cc(S(=O)(=O)N3CCOCC3)ccc2o1,71*,-13,-16,-5,50*,·,·,Diaphorase 10uM=-18;Diaph ctr 30uM=-21
C#CCOCCOCCOCCNc1nc(N2CCN(C(=O)CCCCCCCCCCNC(=O)[C@@H](CCSC)n3cc(CCO)nn3)CC2)nc(N2CCN(C(=O)CCCCCCCCCCNC(=O)[C@H]([C@@H](C)CC)n3cc(CCCCCN)nn3)CC2)n1,49,·,-14,·,·,·,·,
